# High-throughput results as filed in PubChem BioAssay.
# APP 5UTR inh: APP translation inhibition | inhibition, % at 2 µM | actives 0.82% (n = 190,000) | AID 1285 | SH-SY5Y APP 5'UTR-luciferase reporter, luminescence;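 active = inhibition above a set limit, derived from the sample mean plus 3 SD, cut at about 45% in these data; inconclusive = one replicate passes the limit while the other fails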
# b-catenin transl: alters nuclear translocation of beta-catenin in HeLa cells. nuclear translocation activity, % at 5 µM. AID 1665. immunofluorescence imaging. actives 0.3% (n = 190,000);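 active = nuclear translocation activity above 50% at 5 µM, with a well cell count of 50 or more; inconclusive = wells under 50 cells across six images, flagged as toxic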;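 note: per-cell ratio of nuclear to cytoplasmic median beta-catenin stain intensity; plate controls were DMSO negative control for no effect and GSK-3 inhibitor IX positive control for full effect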
#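 assay system = human HeLa cells, endogenous beta-catenin | times = compound treatment 24 h, 37°C, 5% CO2 | detection = Anti-beta-catenin immunofluorescence on PFA-fixed, Triton-permeabilized cells, DAPI nuclei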
# IEC-6 tox: kills IEC-6 intestinal cells in KLF5 counter-screen; IEC-6 cytotoxicity, luminescence viability; inhibition, % at 5 µM; actives 0.78% (n = 290,000); in the data active = inhibition above about 22%;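 note: 0% = plate median of test compound wells and 100% = cytotoxic reference compound wells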
# BaF3 tox: parental Ba/F3 viability inhibition as JAK2V617F counter-screen. inhibition, % at 5.6 µM. AID 1486. actives 1.1% (n = 220,000). CellTiter-Glo ATP luminescence;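 active = inhibition above a per-campaign cutoff, the mean inhibition of all tested compounds plus 3 SD, cut at about 27% in these data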;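 note: 0% = DMSO wells and 100% = JAK Inhibitor I control wells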
# MT stabilizer: stabilizes microtubules in HeLa cells; % tubulin-high responders, % at 10 µM; actives 0.83% (n = 200,000); HeLa tubulin immunostaining HCS, 24 h; share of cells brighter than vehicle mean+2SD;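 active = plate Z-score above 3 for both tubulin-high and condensed-nucleus cell shares, with cell loss under 80%, at 10 µM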;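 note: anti alpha tubulin signal scored within the nucleus-defined area of each cell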
# Ba/F3 V617F tox: lowers viability of Ba/F3 cells expressing EpoR and JAK2V617F; inhibition, % at 5.6 µM; actives 1.1% (n = 220,000); ATP luminescence;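 active = inhibition above the campaign mean plus 3 SD over all tested compounds, cut at about 24% in these data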;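 note: cytokine-independent growth of Ba/F3 cells driven by EpoR plus mutant JAK2; 0% = DMSO-treated cells and 100% = JAK inhibitor I control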
# Numbers without * were called inactive; ? = inconclusive; . = no result shown. Compounds with a hit are over-represented: about 2.2% of the library has one in this group of screens.
SMILES,APP 5UTR inh,b-catenin transl,IEC-6 tox,BaF3 tox,MT stabilizer,Ba/F3 V617F tox
CCN(C(=O)CSc1nnc(COc2cccc(C)c2)o1)c1nc(C)cs1,.,.,-4,.,.,.
CCn1c2ccccc2c2cc(NC(=O)CSc3nnc(-c4cccc(F)c4)o3)ccc21,47*,0,10,-1,18,-2
CCOc1cc(/C=C2/C(=O)ON=C2C)ccc1O,.,.,-4,.,.,.
CCC(C)(C)c1ccc(OCCCC[n+]2cccc(C)c2)c(C(C)(C)CC)c1,3,.,16,87*,79,101*
O=C(CCN1C(=O)/C(=C/c2ccccc2Cl)SC1=S)NCCCN1CCOCC1,.,.,0,.,.,.
CCC(C)NC(=O)NC(=O)N(C1CCCCC1)S(C)(=O)=O (stereo not given),-2,.,-2,1,3,-1
CCOC(=O)c1c(NC(=O)CSc2ncccn2)sc2c1CCN(Cc1ccccc1)C2,9,-2,4,39*,1,5
Cc1ccc(C(=O)N/C(=C\c2ccc(-c3ccc(Cl)cc3)o2)C(=O)NCCCN(C)C)cc1,2,-2,44*,104*,79,16
CC[C@@](C)(NS(=O)(=O)OCC(Cl)(Cl)Cl)c1ccccc1,.,.,0,.,.,.
CC(=O)Nc1ccc(-c2nnn(CC(=O)c3ccc(F)cc3)n2)cc1Cl,.,-1,0,-8,.,-1
Cc1cc(OCc2cc(C(=O)N(C)CCc3cnn(C)c3)no2)cc(C)c1Cl,.,.,5,.,.,.
CC(=O)c1ccc(OCC(O)COc2ccc(C(C)=O)cc2)cc1,11,-4,1,96*,2,3
CC(=O)Nc1ccc(CN2CCc3c([nH]c4ccccc34)C2c2ccccn2)cc1 (stereo not given),-23,1,14,3,9.9*,-1
COc1cccc(NC(=O)CSc2nc3ccccc3cc2Cc2ccccc2)c1,-5,0,-6,0,2,-3
CC(C)C(NS(=O)(=O)c1cccc(C(F)(F)F)c1)C(=O)N1CCc2ccccc2C1 (stereo not given),.,.,-3,.,.,.
CS(=O)(=O)Nc1ccc(S(=O)(=O)N2CCCC2)cc1,-4,-1,7,90*,3,0
CCOC(=O)C(C)Sc1nc(=O)n2cccc(C)c2n1 (stereo not given),-2,-1,-6,7,2,5
Fc1ccccc1Cn1c2[n+](c3ccc(C(F)(F)F)cc31)CCCCC2,-20,-2,1,33*,5,15
COc1ccc(CCN2CC(C(=O)N(C)CCc3cn[nH]c3)CCC2=O)cc1 (stereo not given),.,.,-3,.,.,.
CCN1C(=O)/C(=C/c2ccc(C)s2)SC1=Nc1ccc(OC)cc1,-10,5,-2,1,33*,1
O=C(NCc1cccnc1)/C(=C\c1ccc(-c2ccc(Cl)c(Cl)c2)o1)S(=O)(=O)c1ccccc1,15,15,-6,2,35*,-2
COc1cc(C(=O)Nc2ccccn2)cc(OC)c1OC,-8,0,-1,3,3,-1
O=C(COC(=O)c1cc(-c2ccccc2Cl)nc2ccccc12)Nc1ncc(C(F)(F)F)cc1Cl,49*,0,-2,0,4,-4
COc1cc(C2C(C#N)=C(N)Oc3cc(O)ccc32)cc2c1OCO2 (stereo not given),-5,3,-2,3,16*,-3
O=C(CSc1n[nH]c(-c2ccncc2)n1)Nc1ccccc1C(F)(F)F,.,.,-2,.,.,.
SMILES,APP 5UTR inh,b-catenin transl,IEC-6 tox,BaF3 tox,MT stabilizer,Ba/F3 V617F tox
CC(C)c1nc(SCC(=O)Nc2ccc3c(c2)OCCO3)c2c(=O)n(C)c(=O)n(C)c2n1,5,2,1,0,22*,-2
COC(=O)c1ccccc1NC(=O)C1CC(=O)N(c2ccc(C)cc2)C1 (stereo not given),1,2,-5,54*,7,-1
CCOc1ccc(CNC(=O)c2cccc(NC(=O)C3=C(C)OCCS3)c2)cc1,.,.,0,.,.,.
CCSc1nccc(-c2nn(-c3ccc(C)cc3)ccc2=O)n1,.,133*,17,38*,50*,31*
COc1ccc(S(=O)(=O)N2CCCc3ccccc32)cc1OC,.,0,4,1,.,-1
COc1ccc(S(=O)(=O)NCC2CCCO2)c(Cl)c1Cl (stereo not given),.,.,6,.,.,.
COCc1cc(C)nc(OCC(=O)N/N=C/c2cc(C)n(-c3c(C)cccc3C)c2C)c1C#N,57*,.,-6,5,13,-3
O=C(CN(Cc1ccccc1Cl)C(=O)c1csnn1)NC1CCCC1,.,.,4,.,.,.
COc1ccc(NC2c3ccccc3C(=O)N2Cc2ccc3c(c2)OCO3)cc1 (stereo not given),.,0,2,1,.,-3
CCOc1ccc(Nc2oc(-c3ccc(Cl)cc3)nc2C#N)cc1,-7,0,6,2,33*,-1
OC1(c2cccs2)CN(c2ccc(Br)cc2)C2=[N+]1CCCS2 (stereo not given),.,-2,-5,-4,.,-2
COc1cccc(CSc2nc3ccccc3cc2C=O)c1,89*,2,7,36*,14,50*
CCc1ccc(/C=C2\SC(=S)N(CCC(=O)NC3=NCCS3)C2=O)cc1,53*,-2,0,-2,3,-2
CN(C)c1cc[n+](CC(=O)c2ccc(Br)cc2)cc1,-4,0,-3,56*,3,51*
COc1ccccc1CC(=O)NN1C(=O)c2ccccc2C1=O,-5,0,10,35*,4,5
O=c1cc(C(F)(F)F)nc(SCc2cccnc2)[nH]1,.,.,2,.,.,.
Cc1ccc(/C=C2\CCC3=C2OC(N)=C(C#N)C3c2ccc(C)cc2)cc1 (stereo not given),47*,-1,-11,1,12,-4
O=C1CN(C(=O)COc2c(F)c(F)cc(F)c2F)c2ccccc2N1,.,.,-2,.,.,.
O=C(N/N=C/C=C/c1ccccc1)c1n[nH]c2c1CCC2,60*,176*,11,7,25*,10
CS(=O)(=O)c1nc(-c2ccccc2)cc(C(F)(F)F)n1,62*,2,7,7,5,1
Cc1ccc2oc(C(=O)NCc3ccccc3)cc(=O)c2c1,.,.,5,.,.,.
O=C(Nc1ccc(N2CCCC2)cc1)c1cc([N+](=O)[O-])ccc1N1CCOCC1,.,.,8,.,.,.
COc1ccccc1C(=O)NCCC(=O)N1CCCC(C)C1 (stereo not given),.,.,6,.,.,.
CCOc1ccc(N2C(=O)CCC2=O)cc1,-12,0,0,0,3,-4
Cc1onc(-c2ccccc2)c1C(=O)NC(=S)NNC(=O)c1ccccc1O,-8,-3,1,84*,3,101*
O=C1NC(c2ccccc2Cl)Nc2ccccc21 (stereo not given),5,-1,0,5,27*,0
CCOC(=O)N1CCN(c2c(NCc3cccs3)c(=O)c2=O)CC1,-14,.,1,8,20*,-2
CC1=CC(C)C2COC(c3ccc[n+](C)c3)C1C2C (stereo not given),-3,-1,-7,40*,2,35*
